Activity calls are given as the source filed them. The rule behind the calls is not given here.
What was measured:
[1] = biological target: T1, Leukotriene B4 receptor 2 (Homo sapiens, UniProt Q9NPC1); experiment: Agonist activity at human BLT2 overexpressed in CHO-K1 cells assessed as accumulation of inositol monophosphate measured after 90 mins by HTRF assay; format: functional, cell-based
T1 sequence (Q9NPC1 whole entry): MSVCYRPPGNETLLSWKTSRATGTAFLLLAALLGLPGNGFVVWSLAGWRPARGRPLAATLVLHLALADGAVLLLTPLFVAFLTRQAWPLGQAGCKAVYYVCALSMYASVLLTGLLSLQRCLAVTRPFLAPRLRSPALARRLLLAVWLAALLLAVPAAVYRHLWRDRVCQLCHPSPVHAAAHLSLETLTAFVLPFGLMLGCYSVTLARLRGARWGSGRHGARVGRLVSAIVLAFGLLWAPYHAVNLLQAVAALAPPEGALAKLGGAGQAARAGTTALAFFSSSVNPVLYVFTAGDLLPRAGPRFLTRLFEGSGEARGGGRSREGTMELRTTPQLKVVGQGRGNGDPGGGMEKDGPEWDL

[2] = biological target: T2, Type-1 angiotensin II receptor (Homo sapiens, UniProt P30556); experiment: Antagonist activity at human AT1 overexpressed in CHO-K1 cells in presence of 10 nM [Val5-angiotensin II measured after 90 mins by HTRF based IP-one assay; format: functional, cell-based
T2 sequence (P30556 whole entry): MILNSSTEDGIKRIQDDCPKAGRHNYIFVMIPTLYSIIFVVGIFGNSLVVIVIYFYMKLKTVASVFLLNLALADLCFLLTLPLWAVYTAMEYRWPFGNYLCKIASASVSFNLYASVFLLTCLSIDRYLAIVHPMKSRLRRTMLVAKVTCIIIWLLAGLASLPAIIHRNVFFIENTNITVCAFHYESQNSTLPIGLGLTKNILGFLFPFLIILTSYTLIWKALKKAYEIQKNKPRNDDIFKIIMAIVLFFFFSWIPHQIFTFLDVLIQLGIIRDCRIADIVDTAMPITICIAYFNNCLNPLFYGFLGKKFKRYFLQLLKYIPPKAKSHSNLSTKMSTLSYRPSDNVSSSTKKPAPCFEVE
Procedure, shortened: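 IP-One assay in antagonist mode, [Val⁵]-angiotensin II held constant at 10 nM; IP-1 accumulation read out. IC₅₀ with SEM from at least two runs (n = 2).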

[3] = (§1) Cytotoxicity against human HepG2 cells assessed as cell survival rate at 50 uM measured after 3 days by Celltiter-glo assay relative to control; format: cell-based; settings: HepG2 cells, read-out: Activity
Procedure, shortened: (§2)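 Hep-G2 cells exposed to 50 μM compound for 3 days; ATP content measured by CellTiter-Glo luminescence as an index of metabolic activity and survival; live rate expressed as percent of DMSO control.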

[4] = biological target: Leukotriene B4 receptor 1 (Homo sapiens) (UniProt Q15722); experiment: Agonist activity at human BLT1 overexpressed in CHO-K1 cells assessed as accumulation of inositol monophosphate measured after 90 mins by HTRF assay; format: functional, cell-based
Chain of Leukotriene B4 receptor 1 (Homo sapiens) (Q15722 whole entry): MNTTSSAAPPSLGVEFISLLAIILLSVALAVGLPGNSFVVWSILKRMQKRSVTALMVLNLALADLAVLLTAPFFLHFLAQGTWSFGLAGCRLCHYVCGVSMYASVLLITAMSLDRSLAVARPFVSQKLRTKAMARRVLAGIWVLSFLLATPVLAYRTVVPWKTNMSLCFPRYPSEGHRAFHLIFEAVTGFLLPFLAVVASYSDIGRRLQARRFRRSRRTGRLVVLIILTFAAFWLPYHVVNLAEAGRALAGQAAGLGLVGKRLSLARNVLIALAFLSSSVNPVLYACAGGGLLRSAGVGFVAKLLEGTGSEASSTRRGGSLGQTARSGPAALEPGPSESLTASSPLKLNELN
Procedure, shortened: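 IP-One accumulation assay run in agonist mode, read-out inositol monophosphate as a measure of Gq activation; LTB₄ as reference agonist and positive control. EC₅₀ determinations done at least twice (n = 2).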

HepG2 = experiment: as §1; format: cell-based; settings: hepg2, 72 h, 50 µM; procedure, shortened: as §2
HCT-116 [5] = experiment: Induction of cell proliferation in human HCT-116 cells at 0.03 uM measured after 24 hrs by celltiter blue reagent based fluorescent assay; format: functional
Procedure, shortened: (§3)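 HCT116 seeded at 5 × 10³ cells/well, grown 72 h, then treated 24 h with compound alone or with BLT2 antagonist Ly255283 (1 μM); CellTiterBlue added for the final 4 h, resorufin fluorescence read. Mean ± SEM, n = 3.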

HCT-116 [6] = experiment: Induction of cell proliferation in human HCT-116 cells at 0.1 to 1 uM measured after 24 hrs by celltiter blue reagent based fluorescent assay; format: functional; procedure, shortened: as §3

EC50 ([1]; read-out: EC50)	IC50 ([2]; read-out: IC50)	Activity [4]	EC50 ([1]; cho-k1)	SMILES	further results
550 nM	25 nM	inactive	–	CCCCC1=NC(C)(c2ccccc2)C(=O)N1Cc1ccc(-c2ccccc2-c2nnn[nH]2)cc1 (stereo not given)	viability at 72 h, 50 µM [3]: 56%
–	190 nM	–	–	CCCCC1=NC2(CCCC2)C(=O)N1Cc1ccc(-c2ccccc2C(=O)O)cc1	–
–	390 nM	–	–	CCCCC1NC(C)(C)C(=O)N1Cc1ccc(-c2ccccc2-c2nnn[nH]2)cc1 (stereo not given)	viability at 72 h, 50 µM [3]: 77%
–	> 10000 nM	inactive	Not Active	O=C(O)c1ccccc1-c1ccc(CN2C(=O)C3(CCCC3)N=C2c2ccccc2)cc1	Activity (HepG2): Non-Toxic
–	1010 nM	inactive	Not Active	CCCC[C@@H]1N(Cc2ccc(-c3ccccc3-c3nnn[nH]3)cc2)C(=O)[C@@H]2CCCN12	viability at 72 h, 50 µM [3]: 89%
15000 nM	–	–	–	CCOc1nc2cccc(C(=O)O)c2n1Cc1ccc(-c2ccccc2-c2nnn[nH]2)cc1	–
410 nM	–	inactive	–	CCCCC1=NC2(CCCC2)C(=O)N1Cc1ccc(-c2ccccc2-c2nnn[nH]2)cc1 [IRBESARTAN]	Activity (HCT-116 [5]): 88%
–	–	–	Not Active	CCOc1nc2cccc(C(=O)O)c2n1Cc1ccc(-c2ccccc2-c2noc(=O)[nH]2)cc1 [AZILSARTAN]	–
–	–	–	Not Active	CSc1ccc(C(=O)/C=C/c2cc(C)c(OC(C)(C)C(=O)O)c(C)c2)cc1 [ELAFIBRANOR]	–
–	–	inactive	Not Active	O=C(O)c1ccccc1-c1ccc(CN2C(=O)C3(CCCC3)N=C2CCc2ccccc2)cc1	IC50 ([2]; cho-k1): Not Active; Activity (HepG2): Non-Toxic
–	–	–	Not Active	O=C(O)COc1ccc(C(=O)c2cccs2)c(Cl)c1Cl	–
8140 nM	32 nM	inactive	–	CCCCC1=NC(C)(C)C(=O)N1Cc1ccc(-c2ccccc2-c2nnn[nH]2)cc1	viability at 72 h, 50 µM [3]: 56%
–	–	–	–	CCCCC(=O)N(Cc1ccc(-c2ccccc2C(=O)O)cc1)c1ccccc1	Activity (HCT-116 [5]): Active
7500 nM	10000 nM	inactive	–	CCCC[C@H]1N(Cc2ccc(-c3ccccc3-c3nnn[nH]3)cc2)C(=O)[C@H]2CCCN21	viability at 72 h, 50 µM [3]: 88%
16000 nM	–	–	–	CCCCC(=O)N(Cc1ccc(-c2ccccc2-c2nnn[nH]2)cc1)[C@H](C(=O)O)C(C)C	–
–	–	–	–	CCc1cc(C(C)=O)c(O)cc1OCCCCCC(C)(C)c1nn[nH]n1	Activity (HCT-116 [6]): inactive
860 nM	155 nM	inactive	–	CCCCC1=NC2(CCCCC2)C(=O)N1Cc1ccc(-c2ccccc2C(=O)O)cc1	–
–	8650 nM	–	–	O=C(O)c1ccccc1-c1ccc(CN2C(=O)C3(CCCC3)N=C2Cc2ccccc2)cc1	viability at 72 h, 50 µM [3]: 79%
–	–	–	Not Active	O=C(O)Cn1c2c(c3cc(F)ccc31)CN(C(=O)c1cccc3ccccc13)CC2 [SETIPIPRANT]	–
24200 nM	7750 nM	inactive	–	CCCCC1NC(=O)C2(CCCC2)N1Cc1ccc(-c2ccccc2C(=O)O)cc1 (stereo not given)	Activity (HepG2): Non-Toxic
–	–	–	Not Active	CC(C(=O)O)c1ccc2c(c1)CC(=O)c1ccccc1S2 (stereo not given) [ZALTOPROFEN]	–
67.6 nM	15 nM	inactive	–	CCCCC1=NC(C)(C(C)C)C(=O)N1Cc1ccc(-c2ccccc2-c2nnn[nH]2)cc1 (stereo not given)	Activity (HepG2): Non-Toxic; Activity (HCT-116 [5]): Active

SMILES	EC50 ([1]; read-out: EC50)	IC50 ([2]; read-out: IC50)	Activity [4]	EC50 ([1]; cho-k1)	further results
C[C@H](CCC(=O)O)[C@H]1CC[C@H]2[C@@H]3[C@H](O)C[C@@H]4C[C@H](O)CC[C@]4(C)[C@H]3CC[C@]12C [CHENODIOL]	–	–	–	Not Active	–
CCCCC1(C2CCCC2)Cc2cc(OCCCC(=O)O)c(Cl)c(Cl)c2C1=O (stereo not given)	–	–	–	Not Active	–

Source: ChEMBL document CHEMBL4837242, “Discovery of Irbesartan Derivatives as BLT2 Agonists by Virtual Screening” (ACS Med Chem Lett, 2021)
